Compound activity from PubChem BioAssay.
NPY2 pot ag: NPY-Y2 potentiators or agonists, primary screen, cell-based. Neuropeptide Y receptor type 2 (Homo sapiens), P49146. cells expressing NPY-Y2, potentiator/agonist read-out. activation, % at 3.6 µM. 0.45% of 220,000 active. AID 1359, 2008; in the data active = activation above about 27%;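 note: cells stimulated with NPY near EC25 plus isoproterenol at EC100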
NPY1 pot ag: NPY-Y1 receptor potentiators or agonists, primary screen, cell-based; 0.37% of 220,000 active; Neuropeptide Y receptor type 1 (Homo sapiens), P25929; NPY-Y1 expressing cells, potentiator/agonist activation; activation, % at 3.6 µM; in the data active = activation above about 33%, passing the limit was not always enough;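 note: cells stimulated with NPY at EC10 then isoproterenol at EC100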
Target sequence (P25929 whole entry, looked up): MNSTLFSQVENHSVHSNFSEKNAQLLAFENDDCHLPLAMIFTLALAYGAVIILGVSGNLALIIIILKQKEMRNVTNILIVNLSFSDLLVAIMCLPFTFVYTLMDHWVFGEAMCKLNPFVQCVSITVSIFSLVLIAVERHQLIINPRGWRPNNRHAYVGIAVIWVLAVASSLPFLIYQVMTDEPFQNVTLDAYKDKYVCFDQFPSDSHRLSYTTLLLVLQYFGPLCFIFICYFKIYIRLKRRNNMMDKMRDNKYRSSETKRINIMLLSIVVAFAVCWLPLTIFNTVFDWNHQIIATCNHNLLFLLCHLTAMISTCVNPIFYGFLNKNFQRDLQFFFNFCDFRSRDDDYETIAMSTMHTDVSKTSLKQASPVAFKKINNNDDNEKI
NPY-Y2 antag: NPY-Y2 receptor antagonists, primary screen, cell-based; Neuropeptide Y receptor type 2 (Homo sapiens), P49146; NPY-Y2 expressing cells, antagonist mode; inhibition, % at 2.7 µM; 0.99% of 140,000 active; in the data active = inhibition above about 17%
bCat nuc transl: modulators of beta-catenin nuclear translocation, primary screen, imaging, HeLa cells, immunofluorescence, high-content. 0.3% of 190,000 active. nuclear translocation activity, % at 5 µM;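 active = nuclear translocation activity above 50% at 5 µM, with a well cell count of 50 or more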;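 note: per-cell ratio of nuclear to cytoplasmic median beta-catenin stain intensity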
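assay system = human HeLa cells, endogenous beta-catenin | times = compound treatment 24 h, 37°C, 5% CO2 | detection = Anti-beta-catenin immunofluorescence on PFA-fixed, Triton-permeabilized cells, DAPI nuclei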
MT stabilize HCS: microtubule stabilizers in HeLa cells, primary screen, imaging, high-content imaging. HeLa tubulin immunostaining HCS, 24 h; share of cells brighter than vehicle mean+2SD. % tubulin-high responders, % at 10 µM. 0.83% of 200,000 active. AID 2205, 2009;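 active = plate Z-score above 3 for both tubulin-high and condensed-nucleus cell shares, with cell loss under 80%, at 10 µM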;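 note: anti alpha tubulin signal scored within the nucleus-defined area of each cell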
NPY-Y1 antag: NPY-Y1 receptor antagonists, primary screen, cell-based; HEK293-CNG Y1 cells, membrane potential fluorescence; NPY at EC95, then isoproterenol; 1% of 200,000 active; AID 1040, 2008; inhibition, % at 3.6 µM;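 active = inhibition above the campaign mean inhibition of all tested compounds plus 3 SD, cut at about 20% in these data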
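Material: HEK293 cells with Y1 receptor plus CNG channel; times: compound incubation 1 h at room temperature, readout 45 min post-stimulation; signal: fluorescence, membrane potential probe; read-out basis: fluorescence ratio normalized to % inhibition between controls; benchmarks: full-block control isoproterenol-only wells, zero-block control NPY plus isoproterenol wells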
Of the large screens only hits and unclear results are named; the others gave an inactive call. The list is not random: actives were taken first. Their share in the collection is about 2.6%.

O=S(=O)(CCSc1nc2ccccc2s1)c1nc2ccccc2s1	MT stabilize HCS 11
CC(=O)n1nc(-c2ccc(Cl)cc2)nc1NCc1ccco1	none (no result: bCat nuc transl)
Cc1nn(Cc2ccc(Cl)cc2)c(C)c1NC(=O)c1cc(-c2ccco2)on1	none
COc1cccc(-c2cc(C(F)(F)F)nc(-n3ccc([N+](=O)[O-])n3)n2)c1	NPY-Y1 antag 21.3 (no result: NPY-Y2 antag)
CCn1ncc(/C=N\NC(=O)c2csc3ccccc23)c1C	bCat nuc transl 129, MT stabilize HCS 48
CCOc1cc(N2CCOCC2)c(OCC)cc1NS(=O)(=O)c1ccc(Cl)s1	MT stabilize HCS 40
CCOC(=O)c1ccc(Nc2nc(C(=O)OCC)nc3ccccc23)cc1	none
COc1cccc(-n2sc3c(c2=S)-c2cc(OC)ccc2NC3(C)C)c1	NPY2 pot ag 39, NPY1 pot ag 49
COc1cccc(N2CCN(c3ncnc4c3[nH]c3ccccc34)CC2C)c1 (centres undefined)	none
COc1ccc2[nH]c(=O)c(CN(Cc3ccco3)C(=O)c3ccccc3)cc2c1	none
Cc1c(Cc2ccccc2)sc(NC(=O)/C=C/c2cccc3ccccc23)c1C(N)=O	MT stabilize HCS 18
COc1ccc2nc3cc(Cl)ccc3c(Nc3cc(C(C)C)c(O)cc3C)c2c1	NPY2 pot ag 59, NPY1 pot ag 62 (no result: NPY-Y2 antag, MT stabilize HCS, NPY-Y1 antag)
S=c1nc(-c2ccccc2)n(Cc2cccnc2)c2c1CCCC2	none (no result: NPY-Y2 antag, MT stabilize HCS, NPY-Y1 antag)
Cc1ccc2c(c1)NC(=O)C(CC(=O)NC1CCCCC1C)O2 (centres undefined)	none
NC(=O)c1ccc2c(=O)n3c(-c4cc(Cl)c(N)c(Cl)c4)csc3nc2c1	bCat nuc transl 66 (no result: NPY2 pot ag, NPY1 pot ag, NPY-Y2 antag, MT stabilize HCS, NPY-Y1 antag)
CC1CCC(NC(=O)CN2C(=O)C3CCCN3c3ncc(Cl)cc32)CC1 (centres undefined)	NPY-Y1 antag 29.1 (no result: bCat nuc transl)
Cc1ccc(Cc2c(C)nc3nc(SCC(=O)NCc4ccco4)nn3c2C)cc1	bCat nuc transl 155.9, MT stabilize HCS 22.0
CCc1ccc(NC(=O)c2cc(C)on2)cc1	none
CCCCC(=O)Nc1nc2ccc(C(=O)OC)cc2s1	MT stabilize HCS 24.7 (no result: NPY-Y2 antag)
O=C(NC1CC1)C1CCCN1S(=O)(=O)c1ccc2ccccc2c1 (centres undefined)	MT stabilize HCS 24
Nc1nonc1C(=O)NCCNCc1cc(Br)ccc1OCc1ccccc1F	NPY-Y2 antag 43, NPY-Y1 antag 44 (no result: bCat nuc transl)
COc1cc(C(=O)N2CCN(c3cc(Cl)ccc3Cl)CC2)cc(OC)c1OC	none
CC1(C)Cc2cccc(OCC(O)CN3CCN(c4ccccn4)CC3)c2O1 (centres undefined)	NPY2 pot ag 91, NPY1 pot ag 104
Cc1c(O)c(=O)ccn1C	none
Cc1ccc(Nc2c(-c3ccc(N4CCOCC4)cc3)nc3ncccn23)c(C)c1	NPY2 pot ag 67.2, NPY1 pot ag 57.5
COc1ccc(NC(=O)C23CCC(C)(C(=O)C2)C3(C)C)cc1 (centres undefined)	none
C=CCSC(=C(C#N)C#N)c1cc2c([nH]1)CCCC2	NPY2 pot ag 43, NPY1 pot ag 35
COc1ccccc1NC(=O)C1=C(C)NC(SCC(=O)Nc2ccc(C(=O)O)cc2)=C(C#N)C1c1cccs1 (centres undefined)	none (no result: NPY-Y2 antag, MT stabilize HCS, NPY-Y1 antag)
CC(=O)Nc1ccc(NC(=O)C(C)Oc2ccc(Cl)cc2Cl)cc1 (centres undefined)	none (no result: NPY-Y2 antag)
O=c1c(C(c2ccccc2)c2c(O)sc3ccccc3c2=O)c(O)sc2ccccc12	none (no result: bCat nuc transl)
COCCCNC(=O)c1cccc(C(=O)NCCCOC)c1	none
CCOc1ccc(C2=Nn3c(nnc3-c3ccc(OC)cc3)SC2)cc1	bCat nuc transl 106, MT stabilize HCS 40
COCCNC(=O)Cn1cc(/C=N/NC(=O)c2ccc(Oc3ccc(O)cc3)cc2)c2ccccc21	none (no result: NPY-Y2 antag)
Cc1cc(N=Nc2ccccc2)c(NCC(O)C(O)C(O)CO)cc1C (centres undefined)	NPY2 pot ag 56.6, NPY1 pot ag 73.2 (no result: NPY-Y2 antag)
Cc1c(Cl)cccc1NC(=O)Cc1ccc([N+](=O)[O-])cc1	none (no result: NPY-Y2 antag)
C=CCOC(=O)c1[nH]c2c(c1C)C(=O)CC(c1ccco1)C2 (centres undefined)	bCat nuc transl 89
OC(COCC1COc2ccccc2O1)CN1CCN(c2ccccc2)CC1 (centres undefined)	NPY2 pot ag 34
C/C(=N\NC(=S)Nc1ccc(F)cc1)c1ccc2c(c1)OCCO2	MT stabilize HCS 22 (no result: bCat nuc transl)
C=CCOC(=O)C1=C(C)NC(SCC(=O)Nc2nccs2)=C(C#N)C1c1cccs1 (centres undefined)	none
O=S(=O)(Cc1cc(Oc2ccccc2)nc(-c2ccccc2)n1)c1ccccc1	NPY-Y2 antag 21, NPY-Y1 antag 22
CCCOc1ccc2ccccc2c1/C=N/n1c(C)nnc1-n1nc(C)cc1C	NPY-Y2 antag 26, bCat nuc transl 168, MT stabilize HCS 55, NPY-Y1 antag 29
CCc1ccc(Nc2cc(=O)n(C3CCCCC3)c(=O)[nH]2)cc1	none (no result: bCat nuc transl)
O=C(c1ccccc1-c1ccccc1)N1CCN(c2ccccn2)CC1	bCat nuc transl 65.9, MT stabilize HCS 42.8
COc1cccc(-n2cn[nH]c2=S)c1	none (no result: NPY-Y2 antag)
COC(=O)Nc1nc(-c2ccccc2)c(C(=O)c2ccc(Cl)cc2)s1	none
COc1cc2nc(SCC(=O)NC3CC3)n(CCC3=CCCCC3)c(=O)c2cc1OC	none (no result: bCat nuc transl)
Cc1ccc(-c2nc(C#N)c(NCc3cccc4c3OCO4)o2)cc1	NPY-Y2 antag 22, NPY-Y1 antag 28
COc1ccccc1CC(=O)NCc1ccc2c(c1)OCO2	none (no result: bCat nuc transl)
Cc1cccc(-n2c(SCc3cc(=O)n4c(C)cccc4n3)nc3[nH]ncc3c2=O)c1	none
CC(=O)c1c(COC(=O)c2ccc(C)cc2)nc2ccccc2[n+]1[O-]	none (no result: NPY-Y2 antag, MT stabilize HCS, NPY-Y1 antag)
O=C(COc1ccccc1-c1ccccc1)N/N=C/c1cccc2ccccc12	bCat nuc transl 112
COc1ccc(N2C(=O)/C(=C/c3cccnc3)NC2=S)cc1	none
COc1ccc(S(=O)(=O)NC(C)(C)C)cc1-c1nnc2c3ccccc3c(C)nn12	NPY-Y2 antag 36, NPY-Y1 antag 30 (no result: bCat nuc transl)
Cc1cc(C)c2c(CC(=O)O)coc2c1	NPY-Y1 antag 24
O=C(c1oc2ccccc2c1CSCc1ccccc1)N1CCN(c2ncccn2)CC1	none
COc1cc2c(cc1OC)-c1cc(NC3CCCCCCC3)nc(=O)n1CC2	NPY-Y2 antag 72, NPY-Y1 antag 64
C/C=C/COC(=O)c1[nH]c2c(c1C)C(=O)CC(c1ccco1)C2 (centres undefined)	bCat nuc transl 154
Cc1ccc(C(=O)Nc2ncc(Cc3ccc(SC(F)F)cc3)s2)cc1	bCat nuc transl 135
N#CC1=C(S)N(c2ccc(F)cc2)C2(CCCCC2)NC1=O	none (no result: NPY-Y2 antag)
CCCOC(=O)c1ccc(NC(=O)c2ccccc2OC)cc1	NPY-Y1 antag 21 (no result: NPY-Y2 antag, bCat nuc transl)
